Laboratory results taken from publication PMC4929832 (Nature, 2016).

What was measured:
ABL1 = ABL1 (Homo sapiens, UniProt P00519); experiment: kinase panel; assay type: biochemical
AKT1 = AKT1 (Homo sapiens, UniProt P31749); experiment: kinase panel; assay type: biochemical
CK1-GAMMA1 = CK1-GAMMA1 (Homo sapiens, UniProt Q9HCP0); experiment: kinase panel; assay type: biochemical
PAK5 = PAK5 (Homo sapiens, UniProt Q9P286); experiment: kinase panel; assay type: biochemical
ALK2 = ALK2 (Homo sapiens, UniProt Q04771); experiment: kinase panel; assay type: biochemical
MARK1 = MARK1 (Homo sapiens, UniProt Q9P0L2); experiment: kinase panel; assay type: biochemical
MARK4 = MARK4 (Homo sapiens, UniProt Q96L34); experiment: kinase panel; assay type: biochemical
PHK-GAMMA2 = PHK-GAMMA2 (Homo sapiens, UniProt P15735); experiment: kinase panel; assay type: biochemical
PI3K-ALPHA = PI3K-ALPHA (Homo sapiens, UniProt P42336); experiment: kinase panel; assay type: biochemical
DAPK1 = DAPK1 (Homo sapiens, UniProt P53355); experiment: kinase panel; assay type: biochemical
SLK = SLK (Homo sapiens, UniProt Q9H2G2); experiment: kinase panel; assay type: biochemical
SPHK1 = SPHK1 (Homo sapiens, UniProt Q9NYA1); experiment: kinase panel; assay type: biochemical
DYRK3 = DYRK3 (Homo sapiens, UniProt O43781); experiment: kinase panel; assay type: biochemical
BRSK1 = BRSK1 (Homo sapiens, UniProt Q8TDC3); experiment: kinase panel; assay type: biochemical
IRAK4 = IRAK4 (Homo sapiens, UniProt Q9NWZ3); experiment: kinase panel; assay type: biochemical
IRR = IRR (Homo sapiens, UniProt P14616); experiment: kinase panel; assay type: biochemical
TAOK2 = TAOK2 (Homo sapiens, UniProt Q9UL54); experiment: kinase panel; assay type: biochemical
CAMK2B = CAMK2B (Homo sapiens, UniProt Q13554); experiment: kinase panel; assay type: biochemical
TNIK = TNIK (Homo sapiens, UniProt Q9UKE5); experiment: kinase panel; assay type: biochemical
EPH-B4 = EPH-B4 (Homo sapiens, UniProt P54760); experiment: kinase panel; assay type: biochemical
PLK4 = PLK4 (Homo sapiens, UniProt O00444); experiment: kinase panel; assay type: biochemical
KIT = KIT (Homo sapiens, UniProt P10721); experiment: kinase panel; assay type: biochemical
PRAK = PRAK (Homo sapiens, UniProt Q8IW41); experiment: kinase panel; assay type: biochemical
NEK9 = NEK9 (Homo sapiens, UniProt Q8TD19); experiment: kinase panel; assay type: biochemical
TRKC = TRKC (Homo sapiens, UniProt Q16288); experiment: kinase panel; assay type: biochemical
TSSK1 = TSSK1 (Homo sapiens, UniProt Q9BXA7); experiment: kinase panel; assay type: biochemical
FGR = FGR (Homo sapiens, UniProt P09769); experiment: kinase panel; assay type: biochemical
CHEK1 = CHEK1 (Homo sapiens, UniProt O14757); experiment: kinase panel; assay type: biochemical
MAP4K2 = MAP4K2 (Homo sapiens, UniProt Q12851); experiment: kinase panel; assay type: biochemical
PAK2 = PAK2 (Homo sapiens, UniProt Q13177); experiment: kinase panel; assay type: biochemical
YES = YES (Homo sapiens, UniProt P07947); experiment: kinase panel; assay type: biochemical
Dopamine D2 receptor = Dopamine D2 receptor (Homo sapiens, UniProt P14416); experiment: Dopamine D2 receptor assay; assay type: binding
Muscarinic M1 receptor = Muscarinic M1 receptor (Homo sapiens, UniProt P11229); experiment: Muscarinic M1 receptor assay; assay type: binding
Nicotinic (CNS) Receptor = experiment: Nicotinic; assay type: binding; conditions: human IMR32 cells
PPARgamma Receptor = PPARgamma Receptor (Homo sapiens, UniProt P37231); experiment: PPARgamma Receptor antagonist assay; assay type: cell-based
Phosphodiesterase 3 = Phosphodiesterase 3 (Homo sapiens, UniProt Q14432); experiment: Phosphodiesterase 3 assay; assay type: biochemical
[1] = test system: L858R/T790M/C797S EGFR Ba/F3 cells; experiment: Ba/F3 cell proliferation; assay type: cell-based; conditions: EAI045 in combination with cetuximab, 72 hours
In short: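 Ba/F3 cells, either parental or stably expressing mutant EGFR lines described earlier, were exposed to the test compound for 72 hours. Cell numbers were set empirically. Growth was read by MTS assay. Each point was run in six wells, and each experiment was repeated at least three times. Curves were fitted by non-linear regression to a sigmoidal dose response.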

[2] = test system: exon19del/T790M EGFR mutant lung tumors (genetically engineered mice); experiment: Mouse efficacy study, tumor volume by MRI; assay type: in vivo; conditions: EAI045 60 mg/kg with cetuximab 1 mg I.P. every other day
In short: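 Transgenic lung tumors were induced at 6 weeks of age: exon19del/T790M mice by doxycycline diet, L858R/T790M/C797S mice by intranasal Ad-Cre. The test compound in 10% NMP/90% PEG-300 was given at 60 mg/kg daily by oral gavage. […] MRI ran at baseline and every 2 weeks, and tumor volume was quantified in 3D at 4 weeks. Cohorts were non-blinded and not randomized.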

[3] = biological target: EGFR L858R/T790M in H1975 cells (Homo sapiens, UniProt P00533, L858R/T790M); experiment: EGFR phosphorylation by western blotting; assay type: cell-based; conditions: western blot, 3h

Chain of SPHK1 (Q9NYA1 whole entry): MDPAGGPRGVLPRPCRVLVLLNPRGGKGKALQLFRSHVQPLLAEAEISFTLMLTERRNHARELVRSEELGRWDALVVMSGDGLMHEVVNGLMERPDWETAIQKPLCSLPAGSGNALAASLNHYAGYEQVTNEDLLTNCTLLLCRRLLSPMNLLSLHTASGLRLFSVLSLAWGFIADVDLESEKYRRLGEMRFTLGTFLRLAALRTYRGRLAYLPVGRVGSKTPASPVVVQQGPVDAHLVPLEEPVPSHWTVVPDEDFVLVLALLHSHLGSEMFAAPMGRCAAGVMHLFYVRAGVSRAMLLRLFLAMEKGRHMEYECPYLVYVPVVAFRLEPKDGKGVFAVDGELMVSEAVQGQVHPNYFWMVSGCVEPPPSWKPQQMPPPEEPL
Chain of PHK-GAMMA2 (P15735 whole entry): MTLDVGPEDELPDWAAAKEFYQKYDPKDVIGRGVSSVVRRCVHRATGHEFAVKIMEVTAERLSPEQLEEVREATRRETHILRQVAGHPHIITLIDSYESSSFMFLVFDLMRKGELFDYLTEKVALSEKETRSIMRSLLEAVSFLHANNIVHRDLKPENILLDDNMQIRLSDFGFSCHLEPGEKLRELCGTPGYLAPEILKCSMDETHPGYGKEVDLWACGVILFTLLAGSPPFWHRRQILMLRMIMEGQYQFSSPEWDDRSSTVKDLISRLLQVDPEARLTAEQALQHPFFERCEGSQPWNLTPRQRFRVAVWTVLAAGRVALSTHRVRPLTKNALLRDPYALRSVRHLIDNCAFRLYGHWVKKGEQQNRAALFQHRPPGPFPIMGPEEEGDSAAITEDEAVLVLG
Chain of AKT1 (P31749 whole entry): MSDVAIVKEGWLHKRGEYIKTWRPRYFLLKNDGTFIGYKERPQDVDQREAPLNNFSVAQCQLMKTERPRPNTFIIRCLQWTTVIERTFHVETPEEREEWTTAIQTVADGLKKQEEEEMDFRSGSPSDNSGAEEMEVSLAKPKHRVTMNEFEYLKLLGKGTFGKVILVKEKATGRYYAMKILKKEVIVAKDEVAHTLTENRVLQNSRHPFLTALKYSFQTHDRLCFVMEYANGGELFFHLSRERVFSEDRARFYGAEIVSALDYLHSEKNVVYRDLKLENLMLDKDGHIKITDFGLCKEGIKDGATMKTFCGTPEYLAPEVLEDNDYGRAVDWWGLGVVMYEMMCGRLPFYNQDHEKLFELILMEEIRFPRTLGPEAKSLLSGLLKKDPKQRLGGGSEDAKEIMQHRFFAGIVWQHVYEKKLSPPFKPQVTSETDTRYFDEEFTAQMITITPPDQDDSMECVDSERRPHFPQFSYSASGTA
Chain of CAMK2B (Q13554 whole entry): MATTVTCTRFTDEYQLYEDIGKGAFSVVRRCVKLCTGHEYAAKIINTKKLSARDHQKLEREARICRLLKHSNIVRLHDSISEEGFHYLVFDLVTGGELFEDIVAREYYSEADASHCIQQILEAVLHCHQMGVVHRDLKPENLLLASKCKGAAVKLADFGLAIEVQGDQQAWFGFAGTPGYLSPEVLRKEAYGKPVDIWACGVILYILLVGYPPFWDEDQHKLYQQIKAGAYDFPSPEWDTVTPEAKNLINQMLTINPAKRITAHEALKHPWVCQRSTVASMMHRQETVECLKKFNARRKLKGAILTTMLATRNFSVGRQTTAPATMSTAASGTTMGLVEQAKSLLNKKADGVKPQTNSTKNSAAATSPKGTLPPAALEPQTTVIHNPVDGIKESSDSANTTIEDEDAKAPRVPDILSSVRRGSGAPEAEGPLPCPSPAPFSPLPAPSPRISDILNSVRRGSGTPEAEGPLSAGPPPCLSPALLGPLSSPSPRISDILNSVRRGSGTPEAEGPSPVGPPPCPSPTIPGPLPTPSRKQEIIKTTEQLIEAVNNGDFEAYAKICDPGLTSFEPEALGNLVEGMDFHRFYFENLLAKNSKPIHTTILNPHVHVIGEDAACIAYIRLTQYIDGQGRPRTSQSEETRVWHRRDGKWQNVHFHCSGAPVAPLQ
Chain of CHEK1 (O14757 whole entry): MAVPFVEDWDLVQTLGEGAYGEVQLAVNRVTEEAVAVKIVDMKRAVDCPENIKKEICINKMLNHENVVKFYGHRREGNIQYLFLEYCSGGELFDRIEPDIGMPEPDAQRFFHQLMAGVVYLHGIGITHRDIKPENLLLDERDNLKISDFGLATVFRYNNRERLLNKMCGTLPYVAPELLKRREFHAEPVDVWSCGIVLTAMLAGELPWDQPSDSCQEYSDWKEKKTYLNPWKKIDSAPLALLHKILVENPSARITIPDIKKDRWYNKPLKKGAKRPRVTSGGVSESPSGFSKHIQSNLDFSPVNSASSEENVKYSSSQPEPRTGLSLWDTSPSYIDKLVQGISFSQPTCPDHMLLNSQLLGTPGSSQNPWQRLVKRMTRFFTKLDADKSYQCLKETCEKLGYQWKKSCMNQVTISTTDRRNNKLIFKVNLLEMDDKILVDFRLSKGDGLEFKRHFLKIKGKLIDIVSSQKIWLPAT
Chain of EPH-B4 (P54760 16-987): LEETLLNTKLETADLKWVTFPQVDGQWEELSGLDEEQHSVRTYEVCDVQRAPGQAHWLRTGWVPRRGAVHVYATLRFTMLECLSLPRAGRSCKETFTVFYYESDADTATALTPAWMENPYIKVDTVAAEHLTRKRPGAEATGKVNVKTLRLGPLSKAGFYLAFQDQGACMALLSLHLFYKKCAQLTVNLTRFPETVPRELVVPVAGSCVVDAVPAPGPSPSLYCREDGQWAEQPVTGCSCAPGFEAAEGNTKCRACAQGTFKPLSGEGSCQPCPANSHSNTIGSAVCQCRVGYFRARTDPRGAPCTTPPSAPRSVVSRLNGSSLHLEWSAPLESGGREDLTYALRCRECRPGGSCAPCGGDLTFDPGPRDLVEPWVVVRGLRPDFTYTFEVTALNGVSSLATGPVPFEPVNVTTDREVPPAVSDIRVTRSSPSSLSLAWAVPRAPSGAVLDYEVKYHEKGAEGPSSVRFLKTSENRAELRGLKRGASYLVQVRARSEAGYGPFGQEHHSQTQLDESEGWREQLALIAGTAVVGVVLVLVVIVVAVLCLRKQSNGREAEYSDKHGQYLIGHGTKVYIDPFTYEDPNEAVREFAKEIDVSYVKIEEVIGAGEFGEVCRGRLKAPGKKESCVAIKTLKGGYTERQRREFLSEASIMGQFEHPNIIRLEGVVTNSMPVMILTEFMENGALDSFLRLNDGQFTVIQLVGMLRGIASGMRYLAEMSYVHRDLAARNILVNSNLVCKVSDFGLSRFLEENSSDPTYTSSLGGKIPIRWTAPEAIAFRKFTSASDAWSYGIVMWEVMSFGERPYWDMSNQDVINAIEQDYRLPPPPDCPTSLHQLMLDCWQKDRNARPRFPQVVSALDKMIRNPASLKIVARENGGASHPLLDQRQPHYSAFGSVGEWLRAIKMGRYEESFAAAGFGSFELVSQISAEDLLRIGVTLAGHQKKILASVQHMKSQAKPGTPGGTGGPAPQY
Chain of MARK1 (Q9P0L2 whole entry): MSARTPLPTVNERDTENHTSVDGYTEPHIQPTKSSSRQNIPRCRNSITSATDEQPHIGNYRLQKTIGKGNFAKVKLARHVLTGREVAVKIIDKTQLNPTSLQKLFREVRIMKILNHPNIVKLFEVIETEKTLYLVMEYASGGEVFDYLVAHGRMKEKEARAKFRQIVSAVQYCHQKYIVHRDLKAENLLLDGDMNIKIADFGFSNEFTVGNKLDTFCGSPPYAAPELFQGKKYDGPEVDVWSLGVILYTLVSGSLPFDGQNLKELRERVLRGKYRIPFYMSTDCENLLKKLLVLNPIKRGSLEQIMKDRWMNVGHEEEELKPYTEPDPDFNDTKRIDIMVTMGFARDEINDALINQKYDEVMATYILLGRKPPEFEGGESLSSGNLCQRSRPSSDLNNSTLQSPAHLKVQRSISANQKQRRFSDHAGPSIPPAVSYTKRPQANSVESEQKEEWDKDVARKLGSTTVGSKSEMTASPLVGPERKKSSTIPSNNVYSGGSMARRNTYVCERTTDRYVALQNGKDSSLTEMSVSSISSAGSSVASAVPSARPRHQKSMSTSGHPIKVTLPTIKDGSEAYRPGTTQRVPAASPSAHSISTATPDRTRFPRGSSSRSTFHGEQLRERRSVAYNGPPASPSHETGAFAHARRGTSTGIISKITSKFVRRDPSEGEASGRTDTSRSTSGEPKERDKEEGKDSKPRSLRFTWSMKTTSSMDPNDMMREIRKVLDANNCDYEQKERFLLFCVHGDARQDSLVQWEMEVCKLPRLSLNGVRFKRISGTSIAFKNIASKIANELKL
Chain of PAK5 (Q9P286 whole entry): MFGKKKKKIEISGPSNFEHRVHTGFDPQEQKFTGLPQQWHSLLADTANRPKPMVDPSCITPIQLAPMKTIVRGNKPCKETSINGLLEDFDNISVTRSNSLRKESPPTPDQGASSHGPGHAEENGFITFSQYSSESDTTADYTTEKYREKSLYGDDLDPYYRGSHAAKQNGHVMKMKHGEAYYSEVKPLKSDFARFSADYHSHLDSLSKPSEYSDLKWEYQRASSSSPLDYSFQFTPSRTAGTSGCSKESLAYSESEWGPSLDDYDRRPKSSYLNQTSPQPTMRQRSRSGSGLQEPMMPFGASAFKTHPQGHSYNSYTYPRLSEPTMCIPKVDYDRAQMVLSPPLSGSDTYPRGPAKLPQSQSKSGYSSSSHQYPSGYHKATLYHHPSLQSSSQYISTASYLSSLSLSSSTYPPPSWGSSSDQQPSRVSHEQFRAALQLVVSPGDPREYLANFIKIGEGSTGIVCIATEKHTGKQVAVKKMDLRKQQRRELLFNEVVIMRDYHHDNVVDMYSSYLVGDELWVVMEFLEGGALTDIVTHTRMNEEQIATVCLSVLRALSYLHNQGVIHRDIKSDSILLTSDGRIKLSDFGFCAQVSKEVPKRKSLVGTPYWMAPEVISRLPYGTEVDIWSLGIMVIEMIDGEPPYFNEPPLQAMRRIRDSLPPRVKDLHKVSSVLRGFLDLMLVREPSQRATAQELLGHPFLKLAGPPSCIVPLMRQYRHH

With `O=C(Nc1nccs1)C(c1cc(F)ccc1O)N1Cc2ccccc2C1=O` (stereo not drawn) [EAI045, 2-(5-fluoro-2-hydroxyphenyl)-2-(1-oxo-2,3-dihydro-1H-isoindol-2-yl)-N-(1,3-thiazol-2-yl)acetamide] the inhibition at 1 µM (ABL1) was 1%, the inhibition at 1 µM (AKT1) was 0% and the inhibition at 1 µM (CK1-GAMMA1) was 2%. The inhibition at 1 µM (PAK5) was 0%, the inhibition at 1 µM (ALK2) was 0% and the inhibition at 1 µM (MARK1) was 0%. For the same molecule, the inhibition at 1 µM (MARK4) was 0%, the inhibition at 1 µM (PHK-GAMMA2) was 0% and the inhibition at 1 µM (PI3K-ALPHA) was 0%. For the same molecule, the inhibition at 1 µM (DAPK1) was 0%, the inhibition at 1 µM (SLK) was 0% and the inhibition at 1 µM (SPHK1) was 0%. For the same molecule, the inhibition at 1 µM (DYRK3) was 2%, the inhibition at 1 µM (BRSK1) was 0% and the inhibition at 1 µM (IRAK4) was 0%. For the same molecule, the inhibition at 1 µM (IRR) was 0%, the inhibition at 1 µM (TAOK2) was 0% and the inhibition at 1 µM (CAMK2B) was 0%. The inhibition at 1 µM (TNIK) was 0%, the inhibition at 1 µM (EPH-B4) was 0% and the inhibition at 1 µM (PLK4) was 0%. It also gave an inhibition at 1 µM (KIT) of 0%, an inhibition at 1 µM (PRAK) of 0% and an inhibition at 1 µM (NEK9) of 0%. For the same molecule, the inhibition at 1 µM (TRKC) was 4%, the inhibition at 1 µM (TSSK1) was 2% and the inhibition at 1 µM (FGR) was 0%. For the same molecule, the inhibition at 1 µM (CHEK1) was 0%, the inhibition at 1 µM (MAP4K2) was 0% and the inhibition at 1 µM (PAK2) was 0%. For the same molecule, the inhibition at 1 µM (YES) was 0%, the IC50 (Dopamine D2 receptor) was over 30 µM and the IC50 (Muscarinic M1 receptor) was over 30 µM. For the same molecule, the IC50 (Nicotinic (CNS) Receptor) was over 30 µM, the IC50 (PPARgamma Receptor) was over 30 µM and the IC50 (Phosphodiesterase 3) was over 30 µM. For the same molecule, the inhibition of proliferation [1] was “potently inhibited”, the tumor response [2] was “failed to respond” and the EGFR autophosphorylation [3] was “potently decreased, but did not completely eliminate EGFR autophosphorylation”.
